Data from ChEMBL document CHEMBL4049431 (J Med Chem, 2017).
pEC50: −log10 of the molar value. Activity calls are given as the source filed them.

Assays:
Mus musculus [1] = assay: Analgesic activity in formalin-induced B6-SJL mouse pain model assessed as inhibition of inflammatory response at 2 mg/kg, ip preincubated for 10 mins followed by formalin injection measured at 20 to 50 mins; type: functional, organism-based
How it was run: (§1)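 Mice habituated to the test box received agonist ip in DMSO:Tween-80:saline (2:1:7). Ten min later, 20 μL of 2% formalin was injected intradermally into the right hind footpad. Video ran for 60 min, scored every 5 s (weight-bearing scale 0–3) by a blinded analyst and averaged per 5 min.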

Mus musculus [2] = assay: Analgesic activity in formalin-induced B6-SJL mouse pain model assessed as inhibition of nociceptive response at 2 mg/kg, ip preincubated for 10 mins followed by formalin injection measured at 5 to 10 mins; type: functional, organism-based; how it was run: as §1
[3] = molecular target: Delta-type opioid receptor (Homo sapiens) (UniProt P41143); assay: Agonist activity at human delta-type opioid receptor expressed in CHO-K1 cells assessed as forskolin-induced cAMP accumulation up to 10 uM after 30 mins in presence of forskolin by luminescence-based HitHunter cAMP assay; type: functional, cell-based
How it was run: (§2)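 CHO-K1 cells expressing the receptor were kept at 37 °C in 5% CO2. cAMP data were normalized to vehicle and forskolin-only controls. Each compound was run in triplicate in parallel assays in ≥2 independent experiments. EC50 and Emax came from sigmoidal nonlinear regression and were averaged across experiments as mean ± SEM.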

Mus musculus [4] = assay: Analgesic activity in formalin-induced B6-SJL mouse pain model assessed as inhibition of nociceptive response AUC at 2 mg/kg, ip preincubated for 10 mins followed by formalin injection measured up to 15 mins; type: functional, organism-based; how it was run: as §1
Mus musculus [5] = assay: Analgesic activity in B6-SJL mouse assessed as increase in tail withdrawal latency at 0.3 to 10 mg/kg, sc measured 30 mins post each dose by warm water tail withdrawal assay; type: functional; settings: 0.5 h
How it was run: (§3)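 Vehicle was DMSO:Tween-80:saline 2:1:7. Tail-withdrawal latency in 50 °C water (10 s cutoff) was recorded 30 min after each dose.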

[6] = Metabolic stability in IGS Sprague-Dawley rat liver microsomes assessed as CYP450-mediated oxidative metabolism at 10 uM measured at 2.5 hrs in presence of NADPH by LC-MS analysis; type: ADME
How it was run: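 Rat liver microsomes (0.25 mg/mL) in 50 mM potassium phosphate with 2 mM MgCl2, pH 7.4, were prewarmed to 37 °C. Compound (10 μM final) and NADPH (1 mM final) were added. Samples were quenched in MeCN with 1% formic acid containing tolbutamide, centrifuged and analysed by LCMS.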

Mus musculus [7] = assay: Analgesic activity in B6-SJL mouse assessed as increase in tail withdrawal latency at 2 mg/kg, ip measured up to 5 to 30 mins by warm water tail withdrawal assay; type: functional, organism-based
How it was run: (§4)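 Adult male mice (25−35 g) were habituated to restrainers over four days. Drug or vehicle (DMSO:Tween-80:saline 2:1:7) was given ip. One-third of the tail was immersed in 50 °C water, with a 10 s cutoff. Baseline was the mean of three latencies. Readings were taken at 5–120 min. %MPE was calculated against pretreatment latency; n = 8−9 per group.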

Liver = assay: Metabolic stability in IGS Sprague-Dawley rat liver microsomes at 10 uM measured at 2.5 hrs in absence of NADPH by LC-MS analysis; type: ADME, microsome
How it was run: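 Incubation used rat liver microsomes (0.25 mg/mL) in 50 mM potassium phosphate, 2 mM MgCl2, pH 7.4, at 37 °C, with 10 μM compound final and buffer in place of NADPH. Samples were quenched in MeCN/1% formic acid with tolbutamide, then quantified by LCMS.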

[8] = molecular target: Mu-type opioid receptor (Homo sapiens) (UniProt P35372); assay: Agonist activity at human mu-type opioid receptor expressed in CHO-K1 cells assessed as forskolin-induced cAMP accumulation up to 10 uM after 30 mins in presence of forskolin by luminescence-based HitHunter cAMP assay; type: functional, cell-based; how it was run: as §2
Mus musculus [9] = assay: Analgesic activity in sc dosed B6-SJL mouse assessed as increase in tail withdrawal latency measured 30 mins post each dose by warm water tail withdrawal assay; type: functional; settings: 0.5 h; how it was run: as §3
Mus musculus [10] = assay: Antiinflammatory activity in B6-SJL mouse assessed as reduction in formalin-induced paw edema at 2 mg/kg, ip preincubated for 10 mins followed by formalin injection measured at 60 mins; type: functional, organism-based
How it was run: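 Right hind paw height, width and depth were measured by calipers before ip drug or vehicle (DMSO:Tween-80:saline 2:1:7). Intradermal 2% formalin (20 μL) followed 10 min later, and measurements were repeated at 60 min. One-way ANOVA with Bonferroni tests; n = 7 per group.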

Mus musculus [11] = assay: Analgesic activity in formalin-induced B6-SJL mouse pain model assessed as inhibition of inflammatory response AUC at 2 mg/kg, ip preincubated for 10 mins followed by formalin injection measured at 15 to 60 mins; type: functional, organism-based; how it was run: as §1
[12] = molecular target: T1, Kappa-type opioid receptor (Homo sapiens, UniProt P41145); assay: Agonist activity at human kappa-type opioid receptor expressed in CHO-K1 cells assessed as forskolin-induced cAMP accumulation after 30 mins in presence of forskolin by luminescence-based HitHunter cAMP assay; type: functional, cell-based; how it was run: as §2
[13] = molecular target: T1, Kappa-type opioid receptor; assay: Agonist activity at human kappa-type opioid receptor expressed in CHO-K1 cells assessed as forskolin-induced cAMP accumulation up to 10 uM after 30 mins in presence of forskolin by luminescence-based HitHunter cAMP assay; type: functional, cell-based; how it was run: as §2
Mus musculus [14] = assay: Analgesic activity in formalin-induced B6-SJL mouse pain model assessed as inhibition of nociceptive response AUC at 2 mg/kg, ip preincubated for 10 mins followed by formalin injection measured up to 15 mins in presence of kappa-type opioid receptor antagonist nor-BNI; type: functional, organism-based
How it was run: (§5)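 nor-BNI (10 mg/kg, sc) was given 24 h before ip agonist (DMSO:Tween-80:saline 2:1:7). After 10 min, 20 μL of 2% formalin was injected intradermally into the right hind paw.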

Mus musculus [15] = assay: Analgesic activity in B6-SJL mouse assessed as increase in tail withdrawal latency at 2 mg/kg, ip measured up to 10 to 30 mins by warm water tail withdrawal assay; type: functional, organism-based; how it was run: as §4
Mus musculus [16] = assay: Analgesic activity in formalin-induced B6-SJL mouse pain model assessed as inhibition of nociceptive response at 2 mg/kg, ip preincubated for 10 mins followed by formalin injection measured at 10 mins in presence of kappa-type opioid receptor antagonist nor-BNI; type: functional, organism-based; how it was run: as §5
Mus musculus [17] = assay: Analgesic activity in formalin-induced B6-SJL mouse pain model assessed as inhibition of inflammatory response at 2 mg/kg, ip preincubated for 10 mins followed by formalin injection measured at 20 to 45 mins; type: functional, organism-based; how it was run: as §1
Mus musculus [18] = assay: Analgesic activity in formalin-induced B6-SJL mouse pain model assessed as inhibition of inflammatory response at 2 mg/kg, ip preincubated for 10 mins followed by formalin injection measured at 20 to 45 mins in presence of kappa-type opioid receptor antagonist nor-BNI; type: functional, organism-based; how it was run: as §5
Mus musculus [19] = assay: Analgesic activity in formalin-induced B6-SJL mouse pain model assessed as inhibition of nociceptive response at 2 mg/kg, ip preincubated for 10 mins followed by formalin injection measured at 10 mins; type: functional, organism-based; how it was run: as §1
Mus musculus [20] = assay: Analgesic activity in formalin-induced B6-SJL mouse pain model assessed as inhibition of inflammatory response AUC at 2 mg/kg, ip preincubated for 10 mins followed by formalin injection measured at 15 to 60 mins in presence of kappa-type opioid receptor antagonist nor-BNI; type: functional, organism-based; how it was run: as §5

T1 sequence (P41145 whole entry): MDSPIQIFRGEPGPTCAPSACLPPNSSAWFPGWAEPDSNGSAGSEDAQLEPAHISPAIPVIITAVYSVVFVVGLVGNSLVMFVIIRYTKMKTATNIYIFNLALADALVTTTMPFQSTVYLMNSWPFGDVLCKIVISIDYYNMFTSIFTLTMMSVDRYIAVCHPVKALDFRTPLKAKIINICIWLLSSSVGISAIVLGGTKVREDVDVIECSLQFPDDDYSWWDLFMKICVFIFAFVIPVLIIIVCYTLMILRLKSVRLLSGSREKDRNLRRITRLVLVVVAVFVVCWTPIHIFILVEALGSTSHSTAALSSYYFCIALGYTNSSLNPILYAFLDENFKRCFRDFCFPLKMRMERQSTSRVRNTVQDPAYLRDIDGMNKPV
Sequence of Delta-type opioid receptor (Homo sapiens) (P41143 whole entry): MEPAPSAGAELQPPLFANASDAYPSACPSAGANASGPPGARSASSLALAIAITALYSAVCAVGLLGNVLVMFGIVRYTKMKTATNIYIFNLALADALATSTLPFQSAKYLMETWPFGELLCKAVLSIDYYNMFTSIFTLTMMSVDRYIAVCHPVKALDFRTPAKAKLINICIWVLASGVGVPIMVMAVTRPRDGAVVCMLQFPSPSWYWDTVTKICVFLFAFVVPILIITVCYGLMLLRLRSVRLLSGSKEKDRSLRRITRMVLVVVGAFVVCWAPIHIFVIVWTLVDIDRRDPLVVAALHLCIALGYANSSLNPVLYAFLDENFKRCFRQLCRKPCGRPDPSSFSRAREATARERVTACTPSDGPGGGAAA
Sequence of Mu-type opioid receptor (Homo sapiens) (P35372 whole entry): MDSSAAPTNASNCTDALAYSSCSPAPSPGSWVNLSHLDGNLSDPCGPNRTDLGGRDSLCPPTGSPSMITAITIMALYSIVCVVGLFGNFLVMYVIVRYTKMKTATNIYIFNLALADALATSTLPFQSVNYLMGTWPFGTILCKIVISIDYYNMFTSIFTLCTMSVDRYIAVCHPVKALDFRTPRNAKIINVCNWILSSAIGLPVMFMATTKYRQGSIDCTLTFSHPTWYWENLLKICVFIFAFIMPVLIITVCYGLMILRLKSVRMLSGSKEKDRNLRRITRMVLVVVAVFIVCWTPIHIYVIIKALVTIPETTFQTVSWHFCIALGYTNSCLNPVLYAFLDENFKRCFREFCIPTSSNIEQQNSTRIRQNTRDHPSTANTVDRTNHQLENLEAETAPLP

SMILES | Emax [3] [%] | Emax [8] [%] | pEC50 [12] | Emax [13] [%] | other results
COC(=O)[C@@H]1C[C@H](OC(C)=O)C(=O)[C@H]2[C@@]1(C)CC[C@H]1C(=O)O[C@H](c3ccoc3)C[C@]21C [SALVINORIN A] | 0 | 0 | – | – | inhibition (Mus musculus [1]): Active; inhibition (Mus musculus [2]): Active; inhibition (Mus musculus [4]): Active; Emax (Mus musculus [5]): 100%; Stability [6]: Stable; Activity (Mus musculus [7]): Active; Stability (Liver): Stable; ED50 (Mus musculus [9]): 1.28 mg/kg; inhibition (Mus musculus [10]): Active; inhibition (Mus musculus [11]): Active
COC(=O)[C@H]1[C@](C)([C@@H](CC=O)C(=O)OC)CC[C@H]2C(=O)O[C@H](c3ccoc3)C[C@]12C | 0 | 0 | 7.52 | 100 | –
COC(=O)[C@@H]1CC(=O)C(O)=C2[C@@]1(C)CC[C@H]1C(=O)O[C@H](c3ccoc3)C[C@]21C | – | – | < 5.00 | 0 | –
COC(=O)[C@H]1[C@](C)([C@@H](CCOC(C)=O)C(=O)OC)CC[C@H]2C(=O)O[C@H](c3ccoc3)C[C@]12C | 0 | 0 | 7.89 | 100 | –
COC(=O)[C@@H]1CCC(=O)[C@H]2[C@@]1(C)CC[C@H]1C(=O)O[C@H](c3ccoc3)C[C@]21C | – | – | < 5.00 | 0 | –
COC(=O)[C@H]1[C@](C)([C@@H](CC(=O)O)C(=O)OC)CC[C@H]2C(=O)O[C@H](c3ccoc3)C[C@]12C | – | – | < 5.00 | 0 | –
COC(=O)[C@H]1[C@](C)([C@@H](CC(OC)OC)C(=O)OC)CC[C@H]2C(=O)O[C@H](c3ccoc3)C[C@]12C | 0 | 0 | 7.93 | 100 | –
COC(=O)[C@H]1[C@](C)([C@@H](CCO)C(=O)OC)CC[C@H]2C(=O)O[C@H](c3ccoc3)C[C@]12C | – | – | < 5.00 | 0 | –
COC(=O)[C@@H]1C[C@]2(CCC(=O)O2)C(=O)[C@H]2[C@@]1(C)CC[C@H]1C(=O)O[C@H](c3ccoc3)C[C@]21C | 0 | 0 | 9.22 | 100 | inhibition (Mus musculus [14]): inactive; Activity (Mus musculus [15]): Active; inhibition (Mus musculus [16]): inactive; inhibition (Mus musculus [17]): Active; inhibition (Mus musculus [4]): Active; Emax (Mus musculus [5]): 62.4%; Stability [6]: Stable; Stability (Liver): Stable; ED50 (Mus musculus [9]): 0.759 mg/kg; inhibition (Mus musculus [10]): Active; inhibition (Mus musculus [18]): inactive; inhibition (Mus musculus [19]): Active; inhibition (Mus musculus [20]): inactive; inhibition (Mus musculus [11]): Active
COC(=O)[C@@H]1C[C@H](O)C(=O)[C@H]2[C@@]1(C)CC[C@H]1C(=O)O[C@H](c3ccoc3)C[C@]21C | 0 | 0 | – | 100 | –
